The results in this text go back to ChEMBL document CHEMBL1821622, “Thiazole- and imidazole-containing peptidomimetic inhibitors of protein farnesyltransferase” (Bioorg Med Chem Lett, 2011).

Assay [1] is described as follows: (§1) Inhibition of cell proliferation in RASMC cells after 72 hrs by Coulter Counter method. It is filed as functional, cell-based, Rattus norvegicus. In a few lines:
(§2)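 Rat aortic SMCs were seeded at 2 × 10^5 cells per 35 mm dish in DMEM with 10% FCS. Cells were counted after trypsinization. DMSO was at most 0.5% final. IC50 came from linear regression of log concentration vs logit.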

Assay [2] relates to RASMC. Kind of assay: Inhibition of rat Ftase in RASMC cells assessed as reduction of Ras prenylation at 50 to 100 uM after 72 hrs by Western blot analysis relative to control. It is filed as cell-based. The gist of the method:
(§3)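 Rat SMCs were seeded at 4 × 10^5 per 60 mm dish and taken through the same serum arrest and restimulation as the proliferation assay, with 72 h exposure. Cells were lysed for 30 min on ice in Tris pH 7.5/NaCl/NP-40 buffer with inhibitors and cleared at 15,000g. Protein was measured by BCA. Lysates were run on reducing SDS-PAGE and immunoblotted with anti-Ras (RAS10) using ECL. The slower band is unprenylated Ras; the faster band is prenylated Ras.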
In general terms: A western blot detects proteins with antibodies after separation by electrophoresis.

For assay [3], the species on record is Rattus norvegicus. In words: (§4) Inhibition of rat recombinant FTase using Dansyl-Gly-Cys-Val-Leu-Ser-OH peptide and farnesyl-pyrophosphate substrates measured every 15 seconds for 5 mins by fluorescent assay.
A short description of assay [4]: as §4.
For assay [5], the system named is RASMC. Described as §1. In kind it is functional, cell-based. To be noted: Rattus norvegicus. In a few lines: as §2
Assay [6] deals with RASMC. Kind of assay: Inhibition of rat Ftase in RASMC cells assessed as reduction in Ras prenylation at 2 uM after 72 hrs by Western blot analysis. It is filed as cell-based. In a few lines: as §3
Where [7] appears, read: Rattus norvegicus, RASMC, 72 h, read-out: IC50.

Active and inactive are the calls of the source. The calls are words filed in the database; no cut-off is given here.

Usually IC50 stands for the point on the concentration scale where inhibition reaches its midpoint. As for `CSCC[C@H](NC(=O)c1ccc(NC(=O)Cc2csc(SC)n2)cc1-c1ccccc1C)C(=O)OC(C)C`, the IC50 result in assay [1] (rasmc) is “Not Active”.
Consider `CSCC[C@H](NC(=O)c1ccc(NC(=O)Cc2csc(N)n2)cc1-c1ccccc1C)C(=O)O`, for which the inhibition entry in assay [2], in assay [3] and in assay [5] was “Dose-dependent effect” throughout. Further, the IC50 in assay [4] (read-out: IC50) is 49 nM.
As for `CSCC[C@H](NC(=O)c1ccc(NC(=O)Cc2csc(S)n2)cc1-c1ccccc1C)C(=O)OC(C)C`, the IC50 in assay [1] (setting [7]) is 21000 nM.
With `CSCC[C@H](NC(=O)c1ccc(NC(=O)CCc2csc(S)n2)cc1-c1ccccc1C)C(=O)OC(C)C`, in assay [1] (setting [7]), the 50% inhibitory concentration (IC50) came out at 25000 nM.
On the same count and under the same terms, the value for `CSCC[C@H](NC(=O)c1ccc(NC(=O)Cc2csc(N)n2)cc1-c1ccccc1C)C(=O)OC(C)C` was 107000 nM.
Consider `CSCC[C@H](NC(=O)c1ccc(NC(=O)CCc2csc(N)n2)cc1-c1ccccc1C)C(=O)OC(C)C`, for which the IC50 entry in assay [1] (rasmc) was “Not Active”.
As to `CSCC[C@H](NC(=O)c1ccc(NC(=O)CCc2csc(N)n2)cc1-c1ccccc1C)C(=O)O`, the IC50 in assay [4] (read-out: IC50) was found to be 390 nM.
Turning to `CCC(C)(C)C(=O)O[C@H]1C[C@@H](C)C=C2C=C[C@H](C)[C@H](CC[C@@H]3C[C@@H](O)CC(=O)O3)[C@H]21`, the inhibition entry in assay [6] was “Active”.
Consider `CSCC[C@H](NC(=O)c1ccc(NC[C@@H](N)CS)cc1-c1ccccc1)C(=O)O`, for which the IC50 in assay [4] (read-out: IC50) was 9 nM.
On the same count and under the same terms, the same measure for `CSCC[C@H](NC(=O)c1ccc(NC(=O)CCc2csc(SC)n2)cc1-c1ccccc1C)C(=O)O`: 415 nM.
On to `CSCC[C@H](NC(=O)c1ccc(NC(=O)Cc2csc(SC)n2)cc1-c1ccccc1C)C(=O)O`, for which, in assay [4], the IC50 result is given as “Not Active”.
Regarding `CSCC[C@H](NC(=O)c1ccc(NC(=O)Cc2c[nH]c(S)n2)cc1-c1ccccc1C)C(=O)O`, the IC50 in assay [4] (read-out: IC50) stood at 122 nM.
In the case of `CSCC[C@H](NC(=O)c1ccc(NC(=O)CCc2c[nH]c(S)n2)cc1-c1ccccc1C)C(=O)OC(C)C`, in assay [1] (setting [7]), the IC50 worked out at 34000 nM.
Turning to `CSCC[C@H](NC(=O)c1ccc(NC(=O)CCc2csc(SC)n2)cc1-c1ccccc1C)C(=O)OC(C)C`, the concentration for half-maximal inhibition (IC50) entry in assay [1] (rasmc) is “Not Active”.
`CSCC[C@H](NC(=O)c1ccc(NC(=O)CCc2csc(S)n2)cc1-c1ccccc1C)C(=O)O`: in assay [4] (read-out: IC50), the IC50 is 526 nM.
For `CSCC[C@H](NC(=O)c1ccc(NC(=O)CCc2c[nH]c(S)n2)cc1-c1ccccc1C)C(=O)O`, the IC50 entry in assay [4] is “Not Active”.
Consider `CSCC[C@H](NC(=O)c1ccc(NC(=O)Cc2csc(S)n2)cc1-c1ccccc1C)C(=O)O`, for which the half-maximal inhibitory concentration (IC50) in assay [4] (read-out: IC50) came to 538 nM.
As to `CSCC[C@H](NC(=O)c1ccc(NC(=O)Cc2c[nH]c(S)n2)cc1-c1ccccc1C)C(=O)OC(C)C`, the 50% inhibitory concentration (IC50) in assay [1] (setting [7]) was 226000 nM.
